Usually IC50 stands for the concentration that inhibits the measured activity by half. The low end stands for higher potency, the high end for lower potency. One may read the GI50 as the concentration giving 50% growth inhibition. Read a high GI50 as less potent growth inhibition.

The results in this text go back to ChEMBL document CHEMBL1152250, “Novel and orally active 5-(1,3,4-oxadiazol-2-yl)pyrimidine derivatives as selective FLT3 inhibitors” (Bioorg Med Chem Lett, 2008).

Series [1] has as its target T1, Receptor-type tyrosine-protein kinase FLT3 (Homo sapiens, UniProt P36888).
T1 sequence (P36888 whole entry): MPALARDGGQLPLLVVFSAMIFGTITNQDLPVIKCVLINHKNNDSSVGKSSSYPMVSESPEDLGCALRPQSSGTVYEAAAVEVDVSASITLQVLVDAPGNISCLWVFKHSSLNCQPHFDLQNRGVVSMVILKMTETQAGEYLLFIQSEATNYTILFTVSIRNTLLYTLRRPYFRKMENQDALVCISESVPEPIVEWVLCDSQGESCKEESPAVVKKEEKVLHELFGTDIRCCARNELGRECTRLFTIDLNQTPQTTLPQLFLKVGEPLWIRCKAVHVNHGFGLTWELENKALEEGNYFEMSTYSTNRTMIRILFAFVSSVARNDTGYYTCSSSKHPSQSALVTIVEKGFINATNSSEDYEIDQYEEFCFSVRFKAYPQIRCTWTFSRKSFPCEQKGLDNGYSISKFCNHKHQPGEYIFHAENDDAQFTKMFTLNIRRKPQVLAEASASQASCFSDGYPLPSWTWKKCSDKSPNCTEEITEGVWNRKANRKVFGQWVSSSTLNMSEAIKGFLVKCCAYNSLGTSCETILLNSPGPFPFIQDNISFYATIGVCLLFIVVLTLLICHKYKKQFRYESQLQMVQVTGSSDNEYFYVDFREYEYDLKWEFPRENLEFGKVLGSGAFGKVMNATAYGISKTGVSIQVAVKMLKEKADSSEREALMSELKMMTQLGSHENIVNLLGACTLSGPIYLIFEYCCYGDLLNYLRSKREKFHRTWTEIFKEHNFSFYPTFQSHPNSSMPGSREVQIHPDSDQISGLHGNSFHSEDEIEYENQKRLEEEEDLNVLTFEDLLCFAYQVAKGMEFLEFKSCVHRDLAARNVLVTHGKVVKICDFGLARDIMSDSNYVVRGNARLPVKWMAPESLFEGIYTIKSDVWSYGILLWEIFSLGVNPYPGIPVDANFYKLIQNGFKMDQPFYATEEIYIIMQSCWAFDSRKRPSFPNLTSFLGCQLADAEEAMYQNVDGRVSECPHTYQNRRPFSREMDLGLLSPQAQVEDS
In words: Inhibition of GST-tagged FLT3 by ELISA. A general note: ELISA stands for enzyme-linked immunosorbent assay.

Series [2] deals with MOLM-13. In words: Antiproliferative activity against human MOLM13 cells after 72 hrs by WST-1 assay. The series is classed as functional. The conditions noted are these: MOLM-13, 72 h. In a few lines: (§1)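 Cells kept in RPMI1640 with 10% heat-inactivated FBS, 1% penicillin and 1% streptomycin, seeded in 96-well plates and exposed to test compounds for 72 h. Viability read with WST-1 reagent. GI50 is the mean ± SEM of three experiments.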
In general terms: Tetrazolium assays rely on reduction of a dye to a coloured formazan, in cell work by metabolically active cells.

The subject of the next series is Liver microsomes. In words: Metabolic stability in human liver microsomes assessed as intrinsic clearance. The series is classed as ADME, Microsome. In outline: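 Pooled human liver microsomes (0.2 mg protein/mL) with test compound at 0.1 or 1 μmol/L, 5 mmol/L NADPH, 100 mmol/L phosphate buffer pH 7.4, 6 mmol/L MgCl2 and 0.1 mmol/L EDTA. Cosolvent was DMSO (0.01 or 0.001 vol%) or methanol (1 vol%). Incubated at 37 °C for a fixed time, n = 1 or 2. Stopped with CH3CN containing internal standard and analysed by LC-MS or LC-MS/MS. Intrinsic clearance calculated from percent remaining.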

Series [3] in a line: Antiproliferative activity against human HMC1 cells expressing FLT3-delta599 mutant after 72 hrs by WST-1 assay. It counts as functional. As to conditions: HMC1, 72 h. In outline: as §1
The nature of series [4]: Antiproliferative activity against human HMC1 cells expressing FLT-D835Y mutant after 72 hrs by WST-1 assay. As to conditions: HMC1, 72 h. It counts as functional. In a few lines:
as §1

Series [5] is described as follows: Antiproliferative activity against human ML1 cells after 72 hrs by WST-1 assay. The series is classed as functional. As to conditions: ML1, 72 h. In a few lines: as §1
The subject of series [6] is MOLM-13. In words: Antitumor activity against human MOLM13 cells xenografted in SCID mouse assessed as minimal tumor volume ratio at 50 mg/kg, po bid treated for 5 days measured after 7 days relative to control. The series is classed as functional. In outline:
(§2)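 SCID mice bearing subcutaneous MOLM-13 xenografts, 5 per group, dosed orally b.i.d. for 5 days. […] is the mean tumour volume ratio, treated to control. Regression is the mean tumour volume relative to the initial volume on day 0. Mortality and body weight were also recorded.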
(In general: In xenograft studies the graft and the host belong to different species.)

Series [7] concerns MOLM-13. The experiment in a line: Antitumor activity against human MOLM13 cells xenografted in SCID mouse assessed as minimal tumor volume ratio at 100 mg/kg, po bid treated for 5 days measured after 7 days relative to control. It counts as functional. In outline: as §2
For series [8], the system named is Mus musculus. The experiment in a line: Toxicity to human MOLM13 cells xenografted SCID mouse assessed as mortality at 50 mg/kg, po bid after 5 days. The series is classed as organism-based, MOLM-13. On the set-up: dose 50 mg/kg, route oral. The conditions noted are these: in vivo, 120 h. In a few lines: (§3)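 MOLM-13 cells implanted subcutaneously in SCID mice. Compound given orally twice daily for 5 days at 50, 100 or 200 mg/kg, alongside an untreated control group. Mortality was scored per dose group, together with tumor volume as treated/control ratio and relative to day-0 volume.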

In series [9] the test system is Mus musculus. The experiment in a line: Toxicity to human MOLM13 cells xenografted SCID mouse assessed as body weight loss at 200 mg/kg, po bid after 5 days. The series is classed as organism-based, MOLM-13. Also noted: dose 200 mg/kg, route oral. As to conditions: in vivo, 120 h. In outline:
as §2

Series [10] can be described thus: Metabolic stability in human liver microsomes.
For series [11], the system named is MOLM-13. In words: Antitumor activity against human MOLM13 cells xenografted in SCID mouse assessed as tumor volume ratio at 200 mg/kg, po bid treated for 5 days measured after 10 days relative to control. The series is classed as functional. In outline:
as §2

Series [12] concerns MOLM-13. In words: Antitumor activity against human MOLM13 cells xenografted in SCID mouse assessed as minimal regressive tumor volume ratio at 100 mg/kg, po bid treated for 5 days measured after 4 days relative to control. It counts as functional. In a few lines: as §2
Series [13] has as its system MOLM-13. In words: Antitumor activity against human MOLM13 cells xenografted in SCID mouse assessed as minimal regressive tumor volume ratio at 200 mg/kg, po bid treated for 5 days measured after 10 days relative to control. It counts as functional. In a few lines: as §2
Series [14] deals with Mus musculus. The experiment in a line: Toxicity to human MOLM13 cells xenografted SCID mouse assessed as mortality at 100 mg/kg, po bid after 5 days. The series is classed as organism-based, MOLM-13. Also noted: dose 100 mg/kg, route oral. The conditions noted are these: in vivo, 120 h. In a few lines:
as §3

In series [15] the test system is Mus musculus. In words: Toxicity to human MOLM13 cells xenografted SCID mouse assessed as mortality at 200 mg/kg, po bid after 5 days. The series is classed as organism-based, MOLM-13. On the set-up: dose 200 mg/kg, route oral. The conditions noted are these: in vivo, 120 h. In a few lines: as §3
Series [16] relates to MOLM-13. The experiment in a line: Antitumor activity against human MOLM13 cells xenografted in po dosed SCID mouse assessed as tumor volume ratio administered bid for 5 days. It counts as functional, organism-based. In outline: as §2
For series [17], the system named is MOLM-13. In words: Antitumor activity against human MOLM13 cells xenografted in po dosed SCID mouse assessed as regression tumor volume ratio administered bid for 5 days. The series is classed as functional, organism-based. In outline: as §2

In series [1], `CCCNc1nc(NCCc2ccncc2)ncc1-c1nnc(C2CC2)o1` came in with an IC50 of 4.9 nM. For the same compound, the GI50 in the series with MOLM-13 [2] stood at 36 nM; in [3] it was 36 nM; in series [4], 52 nM; in [5] it was 4320 nM. In addition, the clearance in the series on Liver microsomes was 217 mL/min/kg. Further, the figures for the T/C with MOLM-13 [6] and with MOLM-13 [7] were 0.47 and 0.34, respectively. The figures for the Activity entry (in the series with Mus musculus [8]; in the series with Mus musculus [9]; in series [10]) were “Non-toxic”, “Non-toxic” and “Unstable”, respectively.

Consider `CCCNc1nc(NCCc2ccncc2)ncc1-c1nnc(CN2CCNCC2)o1`, for which the GI50 in the series on MOLM-13 [2] is 29 nM; in series [3], 74 nM; in series [4], 65 nM; in [5], 9110 nM. In addition, in the series on Liver microsomes, the clearance is 18.3 mL/min/kg. Also, the T/C worked out at 0.1 in the series with MOLM-13 [7] and 0.006 with MOLM-13 [11]. Further, the values for the Ratio in the series with MOLM-13 [12] and with MOLM-13 [13] were 0.571 and 0.098, respectively. For the same compound, the Activity result with Mus musculus [8] is “Non-toxic”; in the series with Mus musculus [14], “Non-toxic”; in the series on Mus musculus [15], “Non-toxic”; in the series with MOLM-13 [16], “Dose-dependent effect”; with MOLM-13 [17], “Dose-dependent effect”; with Mus musculus [9] it was “Non-toxic”.
